From ChEMBL document CHEMBL3784973, “A Parallel Synthesis Approach to the Identification of Novel Diheteroarylamide-Based Compounds Blocking HIV Replication: Potential Inhibitors of HIV-1 Pre-mRNA Alternative Splicing” (J Med Chem, 2016)
Calls of active or inactive are those of the source. The rule behind the calls is not given here.

What was measured:
[1] = test system: Human immunodeficiency virus 1; assay: Antiviral activity against HIV1 NL4-3 infected in GFP-positive human CEM cells expressing CD4+,CXCR4 and CCR5 at 2 uM after 3 days by flow cytometric analysis; format: functional, organism-based; conditions: CCRF-CEM
Method in brief: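 Library screen of HIV-1 spread in CEM-GXR cells cocultured with 1% HIV-1NL4-3-infected (GFP+) cells. Cells were grown in RPMI-1640 with 10% FCS and penicillin-streptomycin, and selected with G418 and hygromycin B during propagation. Compound at final 2 μM in DMSO was added right after inoculation. Infection was read by flow cytometry of GFP.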

[2] = test system: Human immunodeficiency virus 1; assay: Antiviral activity against subtype A R5 tropic HIV1 97USSN54 infected in GFP-positive human CEM cells expressing CD4+,CXCR4 and CCR5 after 3 days; format: functional, organism-based; conditions: Human immunodeficiency virus 1, 97USSN54, CCRF-CEM, 72 h
Method in brief: (§1)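 Infected CEM-GXR GFP-reporter cells were exposed to increasing compound concentrations. GFP-positive cells were measured by flow cytometry 3 days after infection. EC50 came from nonlinear regression of the inhibition curves. Mean of three independent determinations.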

[3] = test system: Human immunodeficiency virus 1; assay: Antiviral activity against subtype B X4 tropic HIV1 3B infected in GFP-positive human CEM cells expressing CD4+,CXCR4 and CCR5 after 3 days; format: functional, organism-based; conditions: Human immunodeficiency virus 1, 3B, CCRF-CEM, 72 h; method in brief: as §1
[4] = Cytotoxicity against GFP-positive human CEM cells expressing CD4+,CXCR4 and CCR5 assessed as cell viability at 100 uM after 24 hrs by Guava viacount assay (reference value: 98%); format: cell-based, CCRF-CEM; conditions: read-out: Activity
Method in brief: (§2)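 For viability, CEM-GXR cells were incubated 24 h with compound at 0.5–100 μM. Guava ViaCount flow assay used DNA-binding dye permeability plus forward scatter to exclude nuclei and debris. Values are % viable cells (±SEM, three independent experiments), and CC50 is the concentration killing 50% of host cells.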

[5] = test system: Human immunodeficiency virus 1; assay: Antiviral activity against […]-resistance HIV1 E00443 harboring reverse transcriptase D67N/K70R/Y115F/Q151M/M184V/K219Q mutant infected in GFP-positive human CEM cells expressing CD4+,CXCR4 and CCR5 after 3 days; format: functional, organism-based; conditions: Human immunodeficiency virus 1, E00443, CCRF-CEM, 72 h
[6] = test system: Human immunodeficiency virus 1; assay: Antiviral activity against PI-resistant HIV1 isolate 2948 harboring protease G48V/L90M mutant infected in GFP-positive human CEM cells expressing CD4+,CXCR4 and CCR5 after 3 days; format: functional, organism-based; conditions: Human immunodeficiency virus 1, isolate 2948, CCRF-CEM, 72 h
[7] = test system: Human immunodeficiency virus 1; assay: Antiviral activity against INI-resistant HIV1 isolate 11845 harboring integrase G140S/Q148H mutant infected in GFP-positive human CEM cells expressing CD4+,CXCR4 and CCR5 after 3 days; format: functional, organism-based; conditions: Human immunodeficiency virus 1, isolate 11845, CCRF-CEM, 72 h
[8] = test system: Human immunodeficiency virus 1; assay: Antiviral activity against maraviroc-resistant HIV1 BAL R5 harboring envelop V3 A19T/L20F/T22A/E25D/126V mutant infected in GFP-positive human CEM cells expressing CD4+,CXCR4 and CCR5 after 3 days; format: functional, organism-based; conditions: ccrf-cem
[9] = Cytotoxicity against GFP-positive human CEM cells expressing CD4+,CXCR4 and CCR5 assessed as cell viability at 16 uM after 24 hrs by Guava viacount assay; format: cell-based, CCRF-CEM; conditions: read-out: Activity
Method in brief: (§3)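 Uninfected CEM-GXR cells were incubated 24 h with serial dilutions from 62.5 nM to 16 μM final. Viability was read by Guava ViaCount (dye permeability staining with forward scatter gating) as % viable cells. Three independent experiments.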

[10] = Cytotoxicity against GFP-positive human CEM cells expressing CD4+,CXCR4 and CCR5 assessed as cell viability at 8 uM after 24 hrs by Guava viacount assay; format: cell-based, CCRF-CEM; conditions: read-out: Activity; method in brief: as §3
[11] = Cytotoxicity against GFP-positive human CEM cells expressing CD4+,CXCR4 and CCR5 assessed as cell viability at 4 uM after 24 hrs by Guava viacount assay; format: cell-based, CCRF-CEM; conditions: read-out: Activity; method in brief: as §3
[12] = Cytotoxicity against GFP-positive human CEM cells expressing CD4+,CXCR4 and CCR5 assessed as cell viability at 1 uM after 24 hrs by Guava viacount assay; format: cell-based, CCRF-CEM; conditions: read-out: Activity; method in brief: as §3
[13] = Cytotoxicity against GFP-positive human CEM cells expressing CD4+,CXCR4 and CCR5 assessed as cell viability at after 24 hrs by Guava viacount assay; format: cell-based, CCRF-CEM; method in brief: as §2
[14] = test system: Human immunodeficiency virus 1; assay: Antiviral activity against HIV1 3B infected in GFP-positive human CEM cells expressing CD4+,CXCR4 and CCR5 assessed as number of infected cells at 1 uM after 3 days; format: functional, CCRF-CEM
Method in brief: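 CEM-GXR cells (CD4+ T-cell line, Tat-driven LTR-GFP reporter) infected by coculture with 1% HIV-1IIIB-infected cells. Serial dilutions 62.5 nM–16 μM added at inoculation. GFP-positive (infected) cells counted 3 days post-infection. Three independent experiments.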

[15] = Therapeutic index, ratio of CC50 for GFP-positive human CEM cells expressing CD4+,CXCR4 and CCR5 to EC50 for HIV1 3B infected in GFP-positive human CEM cells expressing CD4+,CXCR4 and CCR5; format: cell-based, CCRF-CEM; conditions: read-out: TI
Method in brief: (§4)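 Reporter CEM-GXR T cells (Tat-driven LTR-GFP cassette; RPMI-1640, 10% FCS, penicillin-streptomycin) were infected by coculture with 1% HIV-infected GFP-positive cells. Compound in DMSO was added after inoculation. Infected cells were counted by flow cytometry for GFP at day 3, and EC50 was taken from nonlinear regression. CC50 came from Guava ViaCount viability after 24 h at 0.5–100 μM. Index = CC50/EC50.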

[16] = Therapeutic index, ratio of CC50 for GFP-positive human CEM cells expressing CD4+,CXCR4 and CCR5 to EC50 for HIV1 97USSN54 infected in GFP-positive human CEM cells expressing CD4+,CXCR4 and CCR5; format: cell-based, CCRF-CEM; conditions: read-out: TI; method in brief: as §4
[17] = Therapeutic index, ratio of CC50 for GFP-positive human CEM cells expressing CD4+,CXCR4 and CCR5 to EC50 for […] HIV1 E00443 reverse transcriptase D67N/K70R/Y115F/Q151M/M184V/K219Q mutant infected in GFP-positive human CEM cells expressing CD4+,CXCR4 and CCR5; format: cell-based; conditions: ccrf-cem, read-out: TI
[18] = Therapeutic index, ratio of CC50 for GFP-positive human CEM cells expressing CD4+,CXCR4 and CCR5 to EC50 for HIV1 isolate 2948 harboring protease G48V/L90M mutant infected in GFP-positive human CEM cells expressing CD4+,CXCR4 and CCR5; format: cell-based; conditions: ccrf-cem, read-out: TI
[19] = Therapeutic index, ratio of CC50 for GFP-positive human CEM cells expressing CD4+,CXCR4 and CCR5 to EC50 for INI-resistant HIV1 isolate 11845 harboring integrase G140S/Q148H mutant infected in GFP-positive human CEM cells expressing CD4+,CXCR4 and CCR5; format: cell-based; conditions: ccrf-cem, read-out: TI
[20] = Therapeutic index, ratio of CC50 for GFP-positive human CEM cells expressing CD4+,CXCR4 and CCR5 to EC50 for maraviroc-resistant HIV1 BAL R5 harboring envelop V3 A19T/L20F/T22A/E25D/126V mutant infected in GFP-positive human CEM cells expressing CD4+,CXCR4 and CCR5; format: cell-based; conditions: ccrf-cem, read-out: TI

| SMILES | antiviral activity call (active/inactive) [1] | EC50 [3] [nM] | viability at 24 h, 16 µM [9] [%] | viability at 24 h, 8 µM [10] [%] | viability at 24 h, 4 µM [11] [%] | viability at 24 h, 1 µM [12] [%] | Activity [14] [%] | other results |
| --- | --- | --- | --- | --- | --- | --- | --- | --- |
| Cn1ccc(=O)c(C(=O)Nc2nsc3ccc([N+](=O)[O-])cc23)c1 | Active | 600 | 78.7 | 80.9 | 81.5 | 89.6 | 18.4 | EC50 [2]: 900 nM; viability at 24 h, 100 µM [4]: 68.8%; EC50 [5]: 1300 nM; EC50 [6]: 1400 nM; EC50 [7]: 1500 nM; EC50 [8]: 900 nM; CC50 at 24 h [13]: > 100000 nM; selectivity ratio [15]: > 166; selectivity ratio [16]: > 111; selectivity ratio [17]: > 77; selectivity ratio [18]: > 71; selectivity ratio [19]: > 66; selectivity ratio [20]: > 111 |
| Cc1c2ccnc(Cl)c2cc2c3cn(C)ccc-3nc12 |  |  | 11.9 | 19.9 | 33.2 | 85.5 | 17.7 |  |
| Nc1nc(=O)n([C@@H]2CS[C@H](CO)O2)cc1F [EMTRICITABINE] |  | 40 |  |  |  |  |  |  |
| COCCOc1cc(=O)n(C)cc1C(=O)Nc1nsc2ccc([N+](=O)[O-])cc12 | Active |  |  |  |  |  |  |  |
| COc1cc(C(=O)Nc2nsc3ccc([N+](=O)[O-])cc23)ccn1 | Active |  |  |  |  |  |  |  |
| COCCOc1ccncc1C(=O)Nc1nsc2ccc([N+](=O)[O-])cc12 | Active |  |  |  |  |  |  |  |
